The nature of data set [1]: Toxicity in human RBC assessed as minimum drug level required for 10% hemolysis after 2 hrs. It counts as cell-based. Particulars: erythrocyte. A digest of the protocol: (§1)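 In the red blood cell lysis assay, percent lysis was normalised to melittin ([…]) as 100% lysis and PBS as 0%. HC50 is the concentration giving 50% hemolysis. The minimal hemolytic concentration is the peptide level giving 10% hemolysis.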

The subject of data set [2] is HeLa. Description: Cytotoxicity against human HeLa cells assessed as dehydrogenase activity after 24 hrs by […]. It counts as functional. Particulars: read-out: LC50 (the source's name). The procedure, abridged:
(§2)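 Cells grown in MEM with 10% FBS at 37 °C, 5% CO2 (MCF7 also given 0.01 mg/mL insulin). Unlabeled peptides were applied over a concentration range for 24 h in OPTI-MEM with 2% FBS. Cell death was scored by Sytox Red staining for loss of plasma membrane integrity and by CCK-8 dehydrogenase activity, and LC50 was determined.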

The nature of data set [3]: Toxicity in human RBC assessed as hemolytic activity after 2 hrs. In kind it is cell-based, Erythrocyte. As to conditions: red blood cells. The procedure, abridged:
as §1

Data set [4] in a line: Toxicity in mouse liver mitochondria assessed as minimum drug level required for mitochondrial disruption. As to conditions: in vitro.
Data set [5] concerns MDA-MB-231. Description: Specificity index, ratio of LC50 for human MDA-MB-231 cells to LC50 for human KS1767 cells. It counts as functional.
Data set [6] deals with MDA-MB-231. Put plainly: Cytotoxicity against human MDA-MB-231 cells assessed as dehydrogenase activity after 48 hrs by […]. As to conditions: MDA-MB-231, 48 h, read-out: LC50 (the source's name). It counts as functional.
Data set [7] in a line: Cytotoxicity against human KS1767 cells assessed as dehydrogenase activity after 48 hrs by […]. It counts as functional. As to conditions: KS1767, 48 h, read-out: LC50 (the source's name). A digest of the protocol: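 KS1767 cells were kept in DMEM with 10% FBS. Integrin-homing (CNGRC) peptide conjugates were incubated over a concentration range for 48 h in OPTI-MEM with 2% FBS. Death was read by Sytox Red viability staining and CCK-8 dehydrogenase activity, and LC50 was determined.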

The nature of data set [8]: Cytotoxicity against human MRC5 cells assessed as dehydrogenase activity after 24 hrs by […]. In kind it is cell-based. As to conditions: read-out: LC50. The procedure, abridged:
as §2

The subject of data set [9] is HeLa. Put plainly: Cytotoxicity against human HeLa cells assessed as loss of plasma membrane integrity at LC50 of 2.5 uM by sytox red staining-based flow cytometry. In kind it is functional, cell-based.
Another data set deals with DU-145. Description: Cytotoxicity against human DU145 cells assessed as dehydrogenase activity after 24 hrs by […]. It counts as functional. As to conditions: DU-145, 24 h, read-out: LC50 (the source's name). A digest of the protocol: as §2
A further data set concerns FaDu. Description: Cytotoxicity against human FADU cells assessed as dehydrogenase activity after 24 hrs by […]. In kind it is functional. As to conditions: read-out: LC50 (the source's name). A digest of the protocol:
as §2

Data set [10] in a line: Octanol-water partition coefficient, log P at pH 7.4. In kind it is physicochemical. A digest of the protocol: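 Thiazole orange-labelled peptides were partitioned between 1-octanol and 10 mM Tris, pH 7.4. LogP is the mean with sd of three trials.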
The test system of the next data set is MCF7. Description: Cytotoxicity against human MCF7 cells assessed as dehydrogenase activity after 24 hrs by […]. In kind it is functional. Particulars: MCF7, 24 h, read-out: LC50 (the source's name). A digest of the protocol:
as §2

Data set [11] has as its system HeLa. Description: Cytotoxicity against human HeLa cells assessed as loss of mitochondrial membrane integrity at LC50 of 2.5 uM by flow cytometry.
Data set [12] concerns HeLa. Put plainly: Cytotoxicity against human HeLa cells assessed as swelling and disruption of mitochondria at LC50 of 2.5 uM after 30 mins by transmission electron microscopy. It counts as functional, cell-based.
Data set [13] relates to HeLa. Put plainly: Cytotoxicity against human HeLa cells assessed as swelling and disruption of mitochondria at LC50 of 2.5 uM after 30 mins by calcein-AM release and quenching assay. In kind it is functional, cell-based.
The subject of data set [14] is HeLa. Put plainly: Induction of apoptosis in human HeLa cells assessed as increase in DNA fragmentation at 2.5 uM by TUNEL assay. As to conditions: TDE = time-dependent effect. It counts as functional, cell-based. A digest of the protocol: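 HeLa cells were treated with 2.5 µM peptide and sampled over time. DNA fragmentation in fixed, washed cells was detected by TUNEL using the APO-BrdU kit per the manufacturer.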

Data set [15] concerns HeLa. Put plainly: Induction of apoptosis in human HeLa cells assessed as caspase 9 activation at 2.5 uM. In kind it is functional, cell-based. A digest of the protocol:
(§3)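 After peptide treatment, HeLa cells were trypsinized, pelleted and washed. They were then stained either with FITC anti-activated caspase 3 or with anti-activated caspase 9 plus an anti-goat AlexaFluor 555 secondary. Cells were washed again and read by flow cytometry. Staurosporine-treated cells served as the positive control.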

Data set [16] concerns HeLa. Description: Cytotoxicity against human HeLa cells assessed as swelling and disruption of mitochondria at LC50 of 2.5 uM after 30 mins by fluorescence imaging using DAPI nuclear staining. It counts as functional, cell-based.
For data set [17], the system named is HeLa. Put plainly: Induction of apoptosis in human HeLa cells assessed as caspase 3 activation at 2.5 uM. It counts as functional, cell-based. The procedure, abridged:
as §3

The source made the active and inactive calls. The calls are words filed in the database; no cut-off is given here.

This is an account of results in ChEMBL document CHEMBL1138505, “Engineered apoptosis-inducing peptides with enhanced mitochondrial localization and potency” (J Med Chem, 2009).

As for `CCCCCCC(NC(=O)C(N)CCCCN)C(=O)NC(C)C(=O)NC(CCCCN)C(=O)NC(CCCCCC)C(=O)NC(C)C(=O)NC(CCCCN)C(=O)NC(CCCCN)C(=O)NC(CCCCCC)C(=O)NC(C)C(=O)NC(CCCCN)C(=O)NC(CCCCCC)C(=O)NC(C)C(=O)NC(CCCCN)C(=O)O` (racemic), the Activity in data set [1] is > 100 µM; in data set [4], 3.1 µM. Besides, the CC50 with HeLa [2] turned out to be 3.7 µM. In addition, the HC50 at 2 h in [3] was > 100 µM.
Take `CC(NC(=O)C(CC1CCCCC1)NC(=O)C(N)CCCCN)C(=O)NC(CCCCN)C(=O)NC(CC1CCCCC1)C(=O)NC(C)C(=O)NC(CCCCN)C(=O)NC(CCCCN)C(=O)NC(CC1CCCCC1)C(=O)NC(C)C(=O)NC(CCCCN)C(=O)NC(CC1CCCCC1)C(=O)NC(C)C(=O)NC(CCCCN)C(=O)O` (racemic): the Activity in data set [1] is > 100 µM; in data set [4] it was 6.3 µM. Moreover, in the data set with HeLa [2], the CC50 amounted to 6.5 µM. In data set [3], the concentration for 50% haemolysis (HC50) at 2 h was > 100 µM.
With `CC(C)C[C@@H](NC(=O)[C@@H](CCCCN)NC(=O)[C@H](CS)NC(=O)[C@H](CCCNC(=N)N)NC(=O)CNC(=O)[C@H](CC(N)=O)NC(=O)[C@@H](N)CS)C(=O)N[C@H](C)C(=O)N[C@H](CCCCN)C(=O)N[C@H](CC(C)C)C(=O)N[C@H](C)C(=O)N[C@H](CCCCN)C(=O)N[C@H](CCCCN)C(=O)N[C@H](CC(C)C)C(=O)N[C@H](C)C(=O)N[C@H](CCCCN)C(=O)N[C@H](CC(C)C)C(=O)N[C@H](C)C(=O)N[C@H](CCCCN)C(=O)O`, in the data set with MDA-MB-231 [5], the Ratio turned out to be 2.3. The CC50 with MDA-MB-231 [6] amounted to 144 µM; in data set [7] it was 63 µM.
`C[C@@H](NC(=O)[C@@H](CC1CCCCC1)NC(=O)[C@H](N)CCCCN)C(=O)N[C@H](CCCCN)C(=O)N[C@H](CC1CCCCC1)C(=O)N[C@H](C)C(=O)N[C@H](CCCCN)C(=O)N[C@H](CCCCN)C(=O)N[C@H](CC1CCCCC1)C(=O)N[C@H](C)C(=O)N[C@H](CCCCN)C(=O)N[C@H](CC1CCCCC1)C(=O)N[C@H](C)C(=O)N[C@H](CCCCN)C(=O)O`: the CC50 at 24 h in data set [8] stood at 5.8 µM. For the same compound, the result with HeLa [9], in the data set with HeLa [11], with HeLa [12], in the data set with HeLa [13], with HeLa [15] and with HeLa [16] was Active. Further, the outcome with HeLa [17] was Active. Moreover, the CC50 was 2 µM in the data set on DU-145, 3.3 µM in the data set with FaDu, 2.3 µM with HeLa [2] and 2 µM with MCF7. In addition, the Activity in data set [1] is 9 µM; in the data set with HeLa [14], “tde”; in data set [4], 1.3 µM. The logD in data set [10] was -1.73. Besides, the HC50 at 2 h in [3] is > 42 µM.
`CC(C)CC(NC(=O)C(N)CCCCN)C(=O)NC(C)C(=O)NC(CCCCN)C(=O)NC(CC(C)C)C(=O)NC(C)C(=O)NC(CCCCN)C(=O)NC(CCCCN)C(=O)NC(CC(C)C)C(=O)NC(C)C(=O)NC(CCCCN)C(=O)NC(CC(C)C)C(=O)NC(C)C(=O)NC(CCCCN)C(=O)O` (racemic): the Activity is > 100 µM in data set [1] and 200 µM in data set [4]. For the same compound, the CC50 in the data set on HeLa [2] was 160 µM. Further, the concentration for 50% haemolysis (HC50) at 2 h in data set [3] is > 100 µM.
On to `C[C@@H](NC(=O)[C@@H](Cc1ccccc1)NC(=O)[C@H](N)CCCCN)C(=O)N[C@H](CCCCN)C(=O)N[C@H](Cc1ccccc1)C(=O)N[C@H](C)C(=O)N[C@H](CCCCN)C(=O)N[C@H](CCCCN)C(=O)N[C@H](Cc1ccccc1)C(=O)N[C@H](C)C(=O)N[C@H](CCCCN)C(=O)N[C@H](Cc1ccccc1)C(=O)N[C@H](C)C(=O)N[C@H](CCCCN)C(=O)O`, for which the logD in [10] was -2.52.
Consider `C[C@@H](NC(=O)[C@@H](CC1CCCCC1)NC(=O)[C@@H](CCCCN)NC(=O)[C@H](CS)NC(=O)[C@H](CCCNC(=N)N)NC(=O)CNC(=O)[C@H](CC(N)=O)NC(=O)[C@@H](N)CS)C(=O)N[C@H](CCCCN)C(=O)N[C@H](CC1CCCCC1)C(=O)N[C@H](C)C(=O)N[C@H](CCCCN)C(=O)N[C@H](CCCCN)C(=O)N[C@H](CC1CCCCC1)C(=O)N[C@H](C)C(=O)N[C@H](CCCCN)C(=O)N[C@H](CC1CCCCC1)C(=O)N[C@H](C)C(=O)N[C@H](CCCCN)C(=O)O`, for which, in the data set on MDA-MB-231 [5], the Ratio is 2.7. The CC50 came out at 17 µM in the data set with MDA-MB-231 [6] and 7 µM in data set [7].
With `CCCCCC[C@@H](NC(=O)[C@H](N)CCCCN)C(=O)N[C@H](C)C(=O)N[C@H](CCCCN)C(=O)N[C@H](CCCCCC)C(=O)N[C@H](C)C(=O)N[C@H](CCCCN)C(=O)N[C@H](CCCCN)C(=O)N[C@H](CCCCCC)C(=O)N[C@H](C)C(=O)N[C@H](CCCCN)C(=O)N[C@H](CCCCCC)C(=O)N[C@H](C)C(=O)N[C@H](CCCCN)C(=O)O`, the CC50 at 24 h in data set [8] was 2.8 µM. Moreover, the CC50 worked out at 2 µM with DU-145, 2.8 µM with FaDu, 2.5 µM with HeLa [2] and 2.2 µM in the data set on MCF7. Besides, the Activity in data set [1] is 8 µM; in data set [4] it was 2.5 µM. Also, the HC50 at 2 h in data set [3] stood at 31 µM.
Take `CC(C)C[C@@H](NC(=O)[C@H](N)CCCCN)C(=O)N[C@H](C)C(=O)N[C@H](CCCCN)C(=O)N[C@H](CC(C)C)C(=O)N[C@H](C)C(=O)N[C@H](CCCCN)C(=O)N[C@H](CCCCN)C(=O)N[C@H](CC(C)C)C(=O)N[C@H](C)C(=O)N[C@H](CCCCN)C(=O)N[C@H](CC(C)C)C(=O)N[C@H](C)C(=O)N[C@H](CCCCN)C(=O)O`: the CC50 at 24 h in [8] is > 200 µM. The CC50 in the data set on DU-145 is > 300 µM; in the data set with FaDu, > 200 µM; with HeLa [2], 350 µM; in the data set with MCF7 it was > 300 µM. Besides, the figures for the Activity in data set [1] and in [4] were > 100 µM and 200 µM, respectively. In addition, the log distribution coefficient (logD) in data set [10] is -2.3. Besides, the HC50 at 2 h in data set [3] is > 100 µM.
